Data published in ChEMBL document CHEMBL3779865, “Discovery of Benzo[cd]indol-2(1H)-ones as Potent and Specific BET Bromodomain Inhibitors: Structure-Based Virtual Screening, Optimization, and Biological Evaluation” (J Med Chem, 2016).

Columns and labels:
[1] = molecular target: T1, Bromodomain-containing protein 4 (Homo sapiens, UniProt O60885)
[2] = molecular target: T1, Bromodomain-containing protein 4; experiment: Binding affinity to human His6-tagged BRD4 bromodomain 1 (N44 to E168 residues) expressed in Escherichia coli BL21(DE3) cells by isothermal titration calorimetry
[3] = molecular target: T1, Bromodomain-containing protein 4; experiment: Inhibition of human His6-tagged BRD4 bromodomain 1 (N44 to E168 residues) expressed in Escherichia coli BL21(DE3) cells using biotin-H4KAc4 as substrate incubated for 2 hrs by alphascreen assay
[4] = molecular target: T2, Bromodomain-containing protein 9 (Homo sapiens) (UniProt Q9H8M2); experiment: Binding affinity to human His6-tagged BRD9 (L14 to Q134 residues) expressed in Escherichia coli BL21(DE3) cells at 200 uM incubated for 30 mins by SYPRO orange staining based fluorescence thermal shift assay
T2 sequence (whole entry): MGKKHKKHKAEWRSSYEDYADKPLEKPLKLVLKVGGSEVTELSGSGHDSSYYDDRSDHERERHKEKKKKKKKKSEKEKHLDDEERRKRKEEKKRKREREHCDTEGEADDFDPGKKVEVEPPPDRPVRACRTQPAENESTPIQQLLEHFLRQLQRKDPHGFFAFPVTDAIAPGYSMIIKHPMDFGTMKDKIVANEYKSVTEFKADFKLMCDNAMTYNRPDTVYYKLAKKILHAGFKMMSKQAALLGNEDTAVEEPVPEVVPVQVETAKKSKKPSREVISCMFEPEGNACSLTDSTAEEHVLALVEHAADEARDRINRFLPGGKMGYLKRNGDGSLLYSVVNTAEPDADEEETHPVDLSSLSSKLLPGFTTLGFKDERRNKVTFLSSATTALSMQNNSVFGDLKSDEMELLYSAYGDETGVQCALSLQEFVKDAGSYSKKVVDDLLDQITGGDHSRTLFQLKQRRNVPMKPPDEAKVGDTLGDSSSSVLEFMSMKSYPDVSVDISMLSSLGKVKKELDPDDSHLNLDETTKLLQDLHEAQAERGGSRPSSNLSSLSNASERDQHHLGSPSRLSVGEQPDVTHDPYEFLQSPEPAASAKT
Procedure, shortened: (§1)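 His6-tagged bromodomain constructs expressed in E. coli BL21(DE3) (grown at 25 °C to OD600 ~1.0, induced with 0.1 mM IPTG at 16 °C for 16 h). Purified by Ni affinity then gel filtration. Final 10 μM protein and 200 μM compound in 10 mM HEPES pH 7.5, 150 mM NaCl, DMSO ≤1%. SYPRO Orange 1:1000, 30 min on ice. Melt 30–75 °C at 0.3 °C/min. Triplicates. Tm from Boltzmann fit; ΔTm = Tm with minus without compound.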

[5] = Antiproliferative activity against human HL60 cells after 72 hrs by CCK8 assay; type: functional, cell-based, HL-60
[6] = molecular target: Bromodomain-containing protein 2 (Homo sapiens) (UniProt P25440); experiment: Binding affinity to human His6-tagged BRD2 bromodomain 1 (K77 to N194 residues) expressed in Escherichia coli BL21(DE3) cells at 200 uM incubated for 30 mins by SYPRO orange staining based fluorescence thermal shift assay
Procedure, shortened: as §1

[7] = test system: MV4-11; experiment: Antiproliferative activity against human MV4-11 cells after 72 hrs by CCK8 assay; type: functional, cell-based
[8] = molecular target: Bromodomain adjacent to zinc finger domain protein 2B (Homo sapiens) (UniProt Q9UIF8); experiment: Binding affinity to human His6-tagged BAZ2B (S1858 to S1972 residues) expressed in Escherichia coli BL21(DE3) cells at 200 uM incubated for 30 mins by SYPRO orange staining based fluorescence thermal shift assay
Procedure, shortened: as §1

[9] = molecular target: Histone acetyltransferase p300 (Homo sapiens) (UniProt Q09472); experiment: Binding affinity to human His6-tagged EP300 (A1040 to G1161 residues) expressed in Escherichia coli BL21(DE3) cells at 200 uM incubated for 30 mins by SYPRO orange staining based fluorescence thermal shift assay
Procedure, shortened: as §1

[10] = molecular target: CREB-binding protein (Homo sapiens) (UniProt Q92793); experiment: Binding affinity to human His6-tagged CREBBP (R1081 to G1197 residues) expressed in Escherichia coli BL21(DE3) cells at 200 uM incubated for 30 mins by SYPRO orange staining based fluorescence thermal shift assay
Procedure, shortened: as §1

[11] = molecular target: Bromodomain testis-specific protein (Homo sapiens) (UniProt Q58F21); experiment: Binding affinity to human His6-tagged BRDT bromodomain 1 (N21 to E137 residues) expressed in Escherichia coli BL21(DE3) cells at 200 uM incubated for 30 mins by SYPRO orange staining based fluorescence thermal shift assay
Procedure, shortened: as §1

[12] = molecular target: Histone acetyltransferase KAT2B (Homo sapiens) (UniProt Q92831); experiment: Binding affinity to human His6-tagged PCAF (G715 to D831 residues) expressed in Escherichia coli BL21(DE3) cells at 200 uM incubated for 30 mins by SYPRO orange staining based fluorescence thermal shift assay
Procedure, shortened: as §1

[13] = molecular target: Bromodomain-containing protein 3 (Homo sapiens) (UniProt Q15059); experiment: Binding affinity to human His6-tagged BRD3 bromodomain 1 (P24 to E144 residues) expressed in Escherichia coli BL21(DE3) cells at 200 uM incubated for 30 mins by SYPRO orange staining based fluorescence thermal shift assay
Procedure, shortened: as §1

[14] = molecular target: T3, Bromodomain-containing protein 1 (Homo sapiens) (UniProt O95696); experiment: Binding affinity to human His6-tagged BRD1 (E556 to A688 residues) expressed in Escherichia coli BL21(DE3) cells at 200 uM incubated for 30 mins by SYPRO orange staining based fluorescence thermal shift assay
T3 sequence (whole entry): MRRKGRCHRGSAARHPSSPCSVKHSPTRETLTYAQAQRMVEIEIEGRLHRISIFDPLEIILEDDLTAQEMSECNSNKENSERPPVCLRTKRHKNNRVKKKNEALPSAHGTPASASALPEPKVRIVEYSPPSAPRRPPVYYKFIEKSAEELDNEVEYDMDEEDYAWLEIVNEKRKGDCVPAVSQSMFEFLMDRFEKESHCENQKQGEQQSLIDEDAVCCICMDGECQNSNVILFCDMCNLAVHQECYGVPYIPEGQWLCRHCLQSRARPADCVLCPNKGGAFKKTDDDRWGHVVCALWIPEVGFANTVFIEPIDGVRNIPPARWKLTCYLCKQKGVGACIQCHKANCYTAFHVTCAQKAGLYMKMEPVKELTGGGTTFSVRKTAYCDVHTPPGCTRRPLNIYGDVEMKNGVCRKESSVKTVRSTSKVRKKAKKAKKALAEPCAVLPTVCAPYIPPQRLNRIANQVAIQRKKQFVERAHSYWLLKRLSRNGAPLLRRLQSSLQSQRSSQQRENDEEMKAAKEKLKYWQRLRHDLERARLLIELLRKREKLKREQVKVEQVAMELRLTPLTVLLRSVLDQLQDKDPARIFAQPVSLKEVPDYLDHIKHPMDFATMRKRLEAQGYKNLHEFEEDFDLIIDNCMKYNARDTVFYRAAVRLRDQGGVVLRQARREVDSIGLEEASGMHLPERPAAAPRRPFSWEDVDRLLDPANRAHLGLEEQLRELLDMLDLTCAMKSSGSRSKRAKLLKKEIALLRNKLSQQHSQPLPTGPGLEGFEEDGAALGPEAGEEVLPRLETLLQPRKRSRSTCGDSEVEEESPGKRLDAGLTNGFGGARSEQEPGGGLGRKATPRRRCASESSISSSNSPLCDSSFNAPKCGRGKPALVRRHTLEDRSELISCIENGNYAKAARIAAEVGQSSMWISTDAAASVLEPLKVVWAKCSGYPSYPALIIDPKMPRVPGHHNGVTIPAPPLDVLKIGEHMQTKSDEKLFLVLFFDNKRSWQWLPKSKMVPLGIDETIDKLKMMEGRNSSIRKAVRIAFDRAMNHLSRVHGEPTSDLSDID
Procedure, shortened: as §1

[15] = test system: HT-29; experiment: Antiproliferative activity against human HT-29 cells after 72 hrs by CCK8 assay; type: functional, cell-based
[16] = molecular target: Transcription initiation factor TFIID subunit 1 (Homo sapiens) (UniProt P21675); experiment: Binding affinity to human His6-tagged TAF1 bromodomain 1 (R1377 to D1503 residues) expressed in Escherichia coli BL21(DE3) cells at 200 uM incubated for 30 mins by SYPRO orange staining based fluorescence thermal shift assay
Procedure, shortened: as §1

[17] = molecular target: Histone-lysine N-methyltransferase ASH1L (Homo sapiens) (UniProt Q9NR48); experiment: Binding affinity to human His6-tagged ASH1L (E2433 to E2564 residues) expressed in Escherichia coli BL21(DE3) cells at 200 uM incubated for 30 mins by SYPRO orange staining based fluorescence thermal shift assay
Procedure, shortened: as §1

[18] = test system: MV4-11; experiment: Growth inhibition of human MV4-11 cells at 10 uM after 72 hrs by CCK8 assay; type: functional; settings: MV4-11, 72 h, read-out: GI
[19] = Apparent permeability from apical to basolateral side in human Caco2 cells at 10 uM incubated for 1 hr by HPLC-MS/MS analysis; type: ADME, cell-based; settings: Caco-2
[20] = Apparent permeability from basolateral to apical side in human Caco2 cells at 10 uM incubated for 1 hr by HPLC-MS/MS analysis; type: ADME, cell-based; settings: Caco-2
[21] = Apparent permeability from apical to basolateral side in human Caco2 cells assessed as drug recovery at 10 uM incubated for 1 hr by HPLC-MS/MS analysis; type: ADME, cell-based; settings: Caco-2, read-out: Drug recovery
[22] = Apparent permeability from basolateral to apical side in human Caco2 cells assessed as drug recovery at 10 uM incubated for 1 hr by HPLC-MS/MS analysis; type: ADME, cell-based; settings: Caco-2, read-out: Drug recovery
[23] = Homo sapiens, HL-60, 72 h, read-out: IC50
[24] = Homo sapiens, MV4-11, 72 h, read-out: IC50
[25] = Homo sapiens, HT-29, 72 h, read-out: IC50

Sequence of Histone acetyltransferase KAT2B (Homo sapiens) (Q92831 whole entry, looked up, the tested form may be a part): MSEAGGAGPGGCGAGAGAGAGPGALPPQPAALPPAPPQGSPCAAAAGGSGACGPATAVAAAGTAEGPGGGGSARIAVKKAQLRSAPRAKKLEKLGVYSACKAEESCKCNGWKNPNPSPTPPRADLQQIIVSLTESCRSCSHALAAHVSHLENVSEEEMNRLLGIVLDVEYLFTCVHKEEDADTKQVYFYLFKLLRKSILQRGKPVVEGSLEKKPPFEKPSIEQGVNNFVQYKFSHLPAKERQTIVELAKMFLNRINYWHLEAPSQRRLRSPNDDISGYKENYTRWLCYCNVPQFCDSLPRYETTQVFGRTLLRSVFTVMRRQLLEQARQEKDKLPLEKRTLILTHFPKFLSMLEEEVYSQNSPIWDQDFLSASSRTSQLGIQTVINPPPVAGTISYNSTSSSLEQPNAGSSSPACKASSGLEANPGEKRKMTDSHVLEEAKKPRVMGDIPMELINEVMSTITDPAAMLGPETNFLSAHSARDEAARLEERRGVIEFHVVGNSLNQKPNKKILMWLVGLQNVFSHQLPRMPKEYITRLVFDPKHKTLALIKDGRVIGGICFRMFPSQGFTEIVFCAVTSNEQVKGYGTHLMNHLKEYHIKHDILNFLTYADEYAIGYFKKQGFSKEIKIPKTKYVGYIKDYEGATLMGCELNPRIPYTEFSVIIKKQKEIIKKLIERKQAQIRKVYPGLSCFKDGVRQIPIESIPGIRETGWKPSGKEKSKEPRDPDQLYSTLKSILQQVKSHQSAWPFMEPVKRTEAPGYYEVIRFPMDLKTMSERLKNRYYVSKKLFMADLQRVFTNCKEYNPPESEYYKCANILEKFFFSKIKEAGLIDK
Sequence of CREB-binding protein (Homo sapiens) (Q92793 2-2442 limits assumed): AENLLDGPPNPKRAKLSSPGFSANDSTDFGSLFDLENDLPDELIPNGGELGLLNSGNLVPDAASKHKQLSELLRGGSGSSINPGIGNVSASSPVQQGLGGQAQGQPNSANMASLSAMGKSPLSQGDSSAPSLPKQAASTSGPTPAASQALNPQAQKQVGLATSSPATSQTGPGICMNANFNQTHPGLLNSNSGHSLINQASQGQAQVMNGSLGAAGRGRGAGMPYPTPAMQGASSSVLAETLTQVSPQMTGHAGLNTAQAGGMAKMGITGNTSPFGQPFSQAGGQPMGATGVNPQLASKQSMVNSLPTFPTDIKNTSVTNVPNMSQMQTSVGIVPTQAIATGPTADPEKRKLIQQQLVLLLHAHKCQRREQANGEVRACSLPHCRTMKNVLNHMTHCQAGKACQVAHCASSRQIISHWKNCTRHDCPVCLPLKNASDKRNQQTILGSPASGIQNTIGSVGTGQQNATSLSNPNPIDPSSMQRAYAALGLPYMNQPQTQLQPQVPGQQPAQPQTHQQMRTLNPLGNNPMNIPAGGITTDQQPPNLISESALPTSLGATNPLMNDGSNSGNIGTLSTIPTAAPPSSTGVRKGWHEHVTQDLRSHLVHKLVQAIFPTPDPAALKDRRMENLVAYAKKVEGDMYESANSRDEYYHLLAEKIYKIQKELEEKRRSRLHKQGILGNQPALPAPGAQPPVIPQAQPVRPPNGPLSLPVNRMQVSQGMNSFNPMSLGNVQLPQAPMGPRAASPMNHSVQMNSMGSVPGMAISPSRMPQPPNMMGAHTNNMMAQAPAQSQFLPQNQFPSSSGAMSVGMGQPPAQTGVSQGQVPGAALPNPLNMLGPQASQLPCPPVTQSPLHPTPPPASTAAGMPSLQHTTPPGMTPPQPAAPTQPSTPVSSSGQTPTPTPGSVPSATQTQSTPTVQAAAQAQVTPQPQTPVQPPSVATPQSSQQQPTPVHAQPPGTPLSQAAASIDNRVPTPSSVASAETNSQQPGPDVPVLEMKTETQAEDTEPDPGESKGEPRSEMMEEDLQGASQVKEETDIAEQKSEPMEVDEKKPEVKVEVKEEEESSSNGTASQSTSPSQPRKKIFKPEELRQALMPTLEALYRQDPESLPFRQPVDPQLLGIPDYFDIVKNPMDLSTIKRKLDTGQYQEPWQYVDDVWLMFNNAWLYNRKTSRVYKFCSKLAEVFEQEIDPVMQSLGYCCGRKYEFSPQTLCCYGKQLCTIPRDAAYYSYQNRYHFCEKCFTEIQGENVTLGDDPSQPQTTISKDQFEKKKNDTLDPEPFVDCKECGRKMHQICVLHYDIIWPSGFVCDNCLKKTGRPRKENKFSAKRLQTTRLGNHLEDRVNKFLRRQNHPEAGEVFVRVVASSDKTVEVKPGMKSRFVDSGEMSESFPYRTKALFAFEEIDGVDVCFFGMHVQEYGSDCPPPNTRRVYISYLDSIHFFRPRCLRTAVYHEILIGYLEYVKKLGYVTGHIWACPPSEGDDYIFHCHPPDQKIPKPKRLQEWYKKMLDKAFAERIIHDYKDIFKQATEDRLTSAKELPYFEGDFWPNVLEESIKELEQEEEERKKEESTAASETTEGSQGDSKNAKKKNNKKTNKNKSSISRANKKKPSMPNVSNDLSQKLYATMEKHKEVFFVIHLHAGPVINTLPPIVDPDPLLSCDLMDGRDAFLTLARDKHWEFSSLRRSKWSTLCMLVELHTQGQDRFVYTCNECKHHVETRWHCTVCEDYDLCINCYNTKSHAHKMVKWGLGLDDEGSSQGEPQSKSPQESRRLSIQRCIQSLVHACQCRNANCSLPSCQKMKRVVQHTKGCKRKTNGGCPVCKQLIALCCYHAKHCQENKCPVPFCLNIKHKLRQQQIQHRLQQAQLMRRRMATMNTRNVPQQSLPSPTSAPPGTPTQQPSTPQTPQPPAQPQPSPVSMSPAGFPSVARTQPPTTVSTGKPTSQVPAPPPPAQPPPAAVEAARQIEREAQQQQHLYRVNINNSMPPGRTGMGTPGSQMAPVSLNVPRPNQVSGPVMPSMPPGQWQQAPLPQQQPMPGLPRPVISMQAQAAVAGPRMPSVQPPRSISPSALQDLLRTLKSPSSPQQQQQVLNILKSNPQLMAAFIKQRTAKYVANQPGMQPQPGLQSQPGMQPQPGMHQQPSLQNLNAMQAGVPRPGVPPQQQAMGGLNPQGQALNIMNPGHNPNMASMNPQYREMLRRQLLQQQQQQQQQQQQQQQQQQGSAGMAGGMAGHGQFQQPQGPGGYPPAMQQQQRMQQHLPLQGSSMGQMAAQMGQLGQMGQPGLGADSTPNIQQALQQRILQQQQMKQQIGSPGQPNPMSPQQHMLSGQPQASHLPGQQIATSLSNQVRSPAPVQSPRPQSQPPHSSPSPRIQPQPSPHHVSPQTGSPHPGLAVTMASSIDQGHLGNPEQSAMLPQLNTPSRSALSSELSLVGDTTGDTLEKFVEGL
Sequence of Bromodomain-containing protein 2 (Homo sapiens) (P25440 whole entry, looked up, the tested form may be a part): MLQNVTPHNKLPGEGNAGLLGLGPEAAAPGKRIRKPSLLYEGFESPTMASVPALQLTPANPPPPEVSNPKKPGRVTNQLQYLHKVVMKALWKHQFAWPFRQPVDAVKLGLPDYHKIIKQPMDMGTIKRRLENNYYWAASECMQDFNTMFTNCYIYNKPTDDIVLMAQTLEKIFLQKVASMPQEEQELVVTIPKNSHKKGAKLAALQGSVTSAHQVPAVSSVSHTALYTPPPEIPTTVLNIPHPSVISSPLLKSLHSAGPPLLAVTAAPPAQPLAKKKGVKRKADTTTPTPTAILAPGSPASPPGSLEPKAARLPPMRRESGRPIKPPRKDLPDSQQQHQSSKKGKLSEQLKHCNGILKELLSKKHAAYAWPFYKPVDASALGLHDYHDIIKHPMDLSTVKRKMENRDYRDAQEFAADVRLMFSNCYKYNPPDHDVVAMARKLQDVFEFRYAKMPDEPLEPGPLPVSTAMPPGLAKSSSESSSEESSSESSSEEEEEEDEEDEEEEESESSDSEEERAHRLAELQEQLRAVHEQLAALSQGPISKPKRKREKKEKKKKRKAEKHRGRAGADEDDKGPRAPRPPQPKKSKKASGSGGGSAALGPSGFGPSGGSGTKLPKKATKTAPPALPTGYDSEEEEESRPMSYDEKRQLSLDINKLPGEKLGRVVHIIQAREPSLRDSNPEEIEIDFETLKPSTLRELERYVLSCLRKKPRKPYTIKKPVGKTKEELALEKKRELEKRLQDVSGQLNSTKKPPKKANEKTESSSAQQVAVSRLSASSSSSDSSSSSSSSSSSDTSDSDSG
Sequence of Bromodomain-containing protein 3 (Homo sapiens) (Q15059 2-726 limits assumed): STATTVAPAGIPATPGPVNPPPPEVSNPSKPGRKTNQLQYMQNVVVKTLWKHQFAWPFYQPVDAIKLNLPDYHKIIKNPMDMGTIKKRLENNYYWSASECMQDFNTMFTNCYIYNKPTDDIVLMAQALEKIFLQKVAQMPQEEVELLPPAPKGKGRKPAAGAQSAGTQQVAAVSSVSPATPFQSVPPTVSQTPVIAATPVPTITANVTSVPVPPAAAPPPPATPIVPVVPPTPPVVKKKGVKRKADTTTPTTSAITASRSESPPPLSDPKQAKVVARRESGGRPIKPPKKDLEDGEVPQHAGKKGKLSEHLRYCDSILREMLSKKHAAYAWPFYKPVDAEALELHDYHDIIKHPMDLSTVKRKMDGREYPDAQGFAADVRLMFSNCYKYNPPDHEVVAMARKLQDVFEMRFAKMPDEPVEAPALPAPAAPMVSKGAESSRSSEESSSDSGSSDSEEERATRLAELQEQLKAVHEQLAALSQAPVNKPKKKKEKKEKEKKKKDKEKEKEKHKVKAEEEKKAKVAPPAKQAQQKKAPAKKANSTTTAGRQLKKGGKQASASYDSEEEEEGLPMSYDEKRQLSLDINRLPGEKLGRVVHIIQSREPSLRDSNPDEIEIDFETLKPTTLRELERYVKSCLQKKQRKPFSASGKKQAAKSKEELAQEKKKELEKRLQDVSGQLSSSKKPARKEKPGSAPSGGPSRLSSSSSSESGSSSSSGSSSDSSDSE

Compound	ΔTm [1]	Kd [2]	IC50 [3]	ΔTm [4]	ΔTm [6]	IC50 [7, 24]	ΔTm [8]	ΔTm [9]	ΔTm [10]	ΔTm [11]	ΔTm [12]	ΔTm [13]	ΔTm [14]	IC50 [15, 25]	ΔTm [16]	ΔTm [17]	IC50 [5, 23]	further results
CCN1C(=O)c2cccc3c(NS(=O)(=O)C4CCCCC4)ccc1c23	10.1 °C	255 nM	210 nM	2.8 °C	5.8 °C	2850 nM	0 °C	4.7 °C	3.3 °C	5 °C	2.3 °C	7.8 °C	-0.3 °C	8100 nM	-0.6 °C	-0.4 °C	3860 nM	–
CCN1C(=O)c2cccc3c(NS(=O)(=O)c4ccc(F)cc4F)ccc1c23	9.5 °C	275 nM	120 nM	3 °C	5.5 °C	4190 nM	-5.7 °C	4.5 °C	2 °C	6.6 °C	3.6 °C	7.8 °C	1.6 °C	–	-1 °C	2.9 °C	–	inhibition of growth at 10 µM [18]: 25%
CCN1C(=O)c2cccc3c(NS(=O)(=O)c4cc(Cl)ccc4OC)ccc1c23	8.5 °C	180 nM	470 nM	2.4 °C	5.9 °C	2840 nM	0.6 °C	1.2 °C	0 °C	5.5 °C	0 °C	7.3 °C	0.1 °C	8200 nM	-0.1 °C	-0.9 °C	3000 nM	–
C[C@H]1O[C@@H](O[C@H]2[C@@H](O)C[C@H](O[C@H]3[C@@H](O)C[C@H](O[C@H]4CC[C@@]5(C)[C@H](CC[C@@H]6[C@@H]5C[C@@H](O)[C@]5(C)[C@@H](C7=CC(=O)OC7)CC[C@]65O)C4)O[C@@H]3C)O[C@@H]2C)C[C@H](O)[C@@H]1O [DIGOXIN]	–	–	–	–	–	–	–	–	–	–	–	–	–	–	–	–	–	Papp A→B at 1 h, 10 µM [19]: 1.6 ×10⁻⁶ cm/s; Papp B→A at 1 h, 10 µM [20]: 17.7 ×10⁻⁶ cm/s; recovery at 1 h, 10 µM [21]: 107%; recovery at 1 h, 10 µM [22]: 111%

Second part, led by results:

ΔTm [1]	Kd [2]	IC50 [3]	ΔTm [4]	ΔTm [6]	IC50 [7, 24]	ΔTm [8]	ΔTm [9]	ΔTm [10]	ΔTm [11]	ΔTm [12]	ΔTm [13]	ΔTm [14]	IC50 [15, 25]	ΔTm [16]	ΔTm [17]	Compound	IC50 [5, 23]	further results
9 °C	224 nM	–	0.8 °C	4.7 °C	1320 nM	0.5 °C	1.1 °C	0.6 °C	2.4 °C	-0.4 °C	6.5 °C	1.3 °C	14600 nM	0.3 °C	-0.5 °C	CCCNS(=O)(=O)c1ccc2c3c(cccc13)C(=O)N2CC	2950 nM	–
7.2 °C	392 nM	–	-2.6 °C	3.2 °C	–	1 °C	6.4 °C	4.8 °C	4.2 °C	1.5 °C	6 °C	2 °C	–	-0.2 °C	0.6 °C	CCN1C(=O)c2cccc3c(S(=O)(=O)Nc4ccccc4C(=O)O)ccc1c23	–	IC50 ([5]; hl-60): Not Active; IC50 ([7]; mv4-11): Not Active; IC50 ([15]; ht-29): Not Active
